Measurements published in ChEMBL document CHEMBL1127349, “6,7,8,9-Tetrahydro-N,N-di-n-propyl-3H-benzindol-8-amines. Derivatives as potent and orally active serotonin 5-HT1A receptor agonists” (J Med Chem, 1994).
Active and inactive are the calls of the source. The calls are words filed in the database; no cut-off is given here.

What was measured:
[1] = Area under the curve after intravenous administration at a dose of 4 umol/kg; format: ADME; settings: in vivo
In short: (§1)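 Male Sprague-Dawley rats, iv dosing. Blood sampled at intervals up to 12 h, plasma drug levels by GC/MS with internal standard and a 2–1000 pmol/mL standard curve in blank blood. AUC from total area of concentration–time curve; iv n = 3 (table values SEM, n = 4–6).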

[2] = Maximum concentration in plasma after administration of 10 umol/kg dose perorally; format: ADME, organism-based; design: dose 10 umol/kg, route oral; settings: po
In short: (§2)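 Male Sprague-Dawley rats starved 18 h, dosed orally. Blood samples over up to 12 h, drug quantified by GC/MS against internal standard (2–1000 pmol/mL standard curve). Cmax read from concentration–time curve; SEM, n = 4–6.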

[3] = Maximum concentration in plasma after administration of 4 umol/kg dose intravenously; format: ADME, organism-based; design: dose 4 umol/kg, route intravenous; settings: iv; in short: as §1
[4] = Bioavailability in rat (dose 10 uM/kg); format: ADME, organism-based; settings: in vivo
In short: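 Male Sprague-Dawley rats; oral group starved 18 h, compared with iv dosing. Blood sampled up to 12 h, levels by GC/MS. Absolute oral availability F (po/iv) from ratio of AUCs of blood concentration–time curves, po n = 5, iv n = 3.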

[5] = Time taken to reach maximum concentration after administration of 4 umol/kg dose intravenously; format: ADME, organism-based; settings: in vivo, iv
In short: (§3)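 Male Sprague-Dawley rats, starved 18 h for the oral arm, dosed iv or po. Blood sampled at intervals up to 12 h. Compound measured by GC/mass spectrometry against an internal standard, with a standard curve over 2–1000 pmol/mL in blank blood. tmax read from concentration–time curves, n = 4–6.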

[6] = Half life in plasma after administration of 4 umol/kg dose intravenously; format: ADME, organism-based; settings: iv; in short: as §1
[7] = Time taken to reach maximum concentration after administration of 10 umol/kg dose perorally; format: ADME, organism-based; settings: in vivo, po; in short: as §3
D(2) dopamine receptor = D(2) dopamine receptor (Rattus norvegicus, UniProt P61169); assay: Displacement of the radioligand [3H]spiperone from D2 receptor
D(2) dopamine receptor, sequence (P61169 whole entry): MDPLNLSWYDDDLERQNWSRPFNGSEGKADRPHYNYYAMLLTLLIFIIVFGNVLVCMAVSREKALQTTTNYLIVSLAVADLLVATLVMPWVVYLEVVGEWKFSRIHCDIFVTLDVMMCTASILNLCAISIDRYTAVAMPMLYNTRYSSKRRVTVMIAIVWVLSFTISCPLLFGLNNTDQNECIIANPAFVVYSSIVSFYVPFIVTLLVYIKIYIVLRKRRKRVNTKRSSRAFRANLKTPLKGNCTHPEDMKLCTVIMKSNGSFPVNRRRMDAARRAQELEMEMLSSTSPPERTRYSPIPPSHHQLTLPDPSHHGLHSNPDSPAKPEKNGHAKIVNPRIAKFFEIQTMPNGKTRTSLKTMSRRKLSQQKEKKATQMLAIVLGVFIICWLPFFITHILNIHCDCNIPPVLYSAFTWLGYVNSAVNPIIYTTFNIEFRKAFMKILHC
In short: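 Rat striatal membranes in 50 mM potassium phosphate buffer, incubated with 0.5 nM [3H]spiperone (3 mg tissue) 10 min at 37 °C. Nonspecific binding defined with 10 μM 6,7-ADTN. IC50 converted to Ki by Cheng–Prusoff; 3–7 experiments, each concentration in triplicate.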

Rattus norvegicus [8] = assay: Motor activity was measured by motility testing on injecting the compound subcutaneously into rats at the dose of 12.5 umol/kg; format: functional
In short: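 Rats given reserpine 5 mg/kg sc 18 h beforehand, then test compound sc in neck (n = 4). Placed singly in photocell motility meters straight after dosing; counts recorded for 30 min, gross behaviour observed throughout. Value as counts/30 min with SEM.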

Rattus norvegicus [9] = assay: Ratio of the 5HTP-accumulation decrease in limbic regions after sc to that of po administration at 10 umol/kg; format: functional, Limbic system
Rattus norvegicus [10] = organism: Rattus norvegicus; assay: The concentration yielding a half maximal decrease of the 5-HTP was determined in rat brain striatum.; format: functional
Rattus norvegicus [11] = assay: The concentration yielding a half maximal decrease of the DOPA was determined in rat brain hemispheres; Inactive at 12.5 umol/kg; format: functional, organism-based
In short: (§4)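 Reserpine-pretreated (5 mg/kg sc, 18 h) male Sprague-Dawley rats, 200–300 g; compounds in saline given sc. DOPA and 5-HTP in limbic system, striatum and hemispheres measured by HPLC with electrochemical detection. Dose–response curves of 4–6 doses (n = 4) per area, fitted to variable-slope sigmoid on log data to give ED50.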

Rattus norvegicus [12] = organism: Rattus norvegicus; assay: The concentration yielding a half maximal decrease of the DOPA was determined in rat brain striatum; format: functional; in short: as §4
Rattus norvegicus [13] = organism: Rattus norvegicus; assay: The concentration yielding a half maximal decrease of the 5-HTP was determined in rat brain hemispheres.; format: functional
Rattus norvegicus [14] = organism: Rattus norvegicus; assay: The concentration yielding a half maximal decrease of the 5-HTP was determined in rat limbic system.; format: functional
Rattus norvegicus [15] = organism: Rattus norvegicus; assay: The concentration yielding a half maximal decrease of the DOPA was determined in rat limbic system; format: functional
Rattus norvegicus [16] = organism: Rattus norvegicus; assay: Log concentration to inhibit 5-HTP accumulation was determined in rat brain hemispheres; format: functional; in short: as §4
Rattus norvegicus [17] = organism: Rattus norvegicus; assay: Log concentration to inhibit 5-HTP accumulation was determined in rat limbic system; format: functional; in short: as §4
Rattus norvegicus [18] = organism: Rattus norvegicus; assay: Log concentration to inhibit DOPA accumulation was determined in rat brain striatum; format: functional; in short: as §4
Rattus norvegicus [19] = organism: Rattus norvegicus; assay: Log concentration to inhibit DOPA accumulation was determined in rat limbic system; format: functional; in short: as §4
Rattus norvegicus [20] = organism: Rattus norvegicus; assay: Log concentration to inhibit 5-HTP accumulation was determined in rat brain striatum; format: functional; in short: as §4
[21] = target: T1, 5-hydroxytryptamine receptor 1A (Rattus norvegicus, UniProt P19327); assay: Displacement of the radioligand [3H]8-OH-DPAT from 5-hydroxytryptamine 1A receptor
T1 sequence (P19327 whole entry): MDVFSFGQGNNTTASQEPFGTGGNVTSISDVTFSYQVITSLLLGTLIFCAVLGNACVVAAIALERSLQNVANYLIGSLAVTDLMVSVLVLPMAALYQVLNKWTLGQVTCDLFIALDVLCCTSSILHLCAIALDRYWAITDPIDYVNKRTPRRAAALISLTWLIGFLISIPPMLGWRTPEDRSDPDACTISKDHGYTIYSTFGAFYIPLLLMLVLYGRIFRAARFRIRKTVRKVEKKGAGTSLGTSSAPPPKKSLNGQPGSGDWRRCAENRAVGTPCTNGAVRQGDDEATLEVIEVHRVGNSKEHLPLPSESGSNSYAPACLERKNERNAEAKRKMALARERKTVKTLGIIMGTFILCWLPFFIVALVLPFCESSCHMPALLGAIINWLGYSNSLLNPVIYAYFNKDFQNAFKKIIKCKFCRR
In short: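 Rat whole brain minus brain stem and cerebellum, washed membranes in 50 mM Tris pH 8.0 with 120 mM NaCl, 4 mM CaCl2, 4 mM MgCl2, 10 μM pargyline. Nonspecific with 10 μM 5-HT. IC50 by semilog linear regression, Ki via Cheng–Prusoff; 3–7 experiments, triplicates.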

[22] = Area under the curve after intravenous administration at a dose of 5 umol/kg; format: ADME; settings: in vivo; in short: as §1
[23] = Maximum concentration in plasma after administration of 40 umol/kg dose perorally; format: ADME, organism-based; design: dose 40 umol/kg, route oral; settings: po; in short: as §2
[24] = Maximum concentration in plasma after administration of 5 umol/kg dose intravenously; format: ADME, organism-based; design: dose 5 umol/kg, route intravenous; settings: iv; in short: as §1
[25] = Bioavailability in rats after 2 mg/kg (i.v.) and 10 mg/kg (p.o.) administration; format: ADME, organism-based; settings: rat, in vivo, po
[26] = Time taken to reach maximum concentration after administration of 40 umol/kg dose perorally; format: ADME, organism-based; settings: in vivo, po; in short: as §3
[27] = Time taken to reach maximum concentration after administration of 5 umol/kg dose intravenously; format: ADME, organism-based; settings: in vivo, iv; in short: as §3
[28] = Half life in plasma after administration of 5 umol/kg dose intravenously; format: ADME, organism-based; settings: iv; in short: as §1
Rattus norvegicus [29] = organism: Rattus norvegicus; assay: The concentration yielding a half maximal decrease of the DOPA was determined in rat brain hemispheres; format: functional
Rattus norvegicus [30] = organism: Rattus norvegicus; assay: The concentration yielding a half maximal decrease of the DOPA was determined in rat limbic system.; format: functional
Rattus norvegicus [31] = organism: Rattus norvegicus; assay: Log concentration to inhibit DOPA accumulation was determined in rat brain hemispheres; format: functional; in short: as §4
Rattus norvegicus [32] = organism: Rattus norvegicus; assay: The concentration yielding a half maximal decrease of the DOPA was determined in rat brain striatum.; format: functional

SMILES: CCCN(CCC)[C@@H]1CCc2ccc3[nH]c(C#N)cc3c2C1 [U-92,016-A]
- AUC [1]: 1817 pM/kg
- Cmax [2]: 1120 nM
- Cmax [3]: 2570 nM
- bioavailability [4]: 63%
- Tmax [5]: 4 min
- half-life [6]: 1.5 h
- Tmax [7]: 1.25 h
- Ki (D(2) dopamine receptor): 538 nM
- Activity (Rattus norvegicus [8]): 194 Counts 30min-1
- ED50 (Rattus norvegicus [9]): 55%
- ED50 (Rattus norvegicus [10]): 0.079 µmol/kg
- ED50 (Rattus norvegicus [11]): inactive
- ED50 (Rattus norvegicus [12]): 3.36 µmol/kg
- ED50 (Rattus norvegicus [13]): 0.28 µmol/kg
- ED50 (Rattus norvegicus [14]): 0.21 µmol/kg
- ED50 (Rattus norvegicus [15]): 2.01 µmol/kg
- pED50 (Rattus norvegicus [16]): 6.56
- pED50 (Rattus norvegicus [17]): 6.67
- pED50 (Rattus norvegicus [18]): 5.47
- pED50 (Rattus norvegicus [19]): 5.69
- pED50 (Rattus norvegicus [20]): 7.1

SMILES: CCCN(CCC)C1CCc2ccc3[nH]cc(C#N)c3c2C1 (stereo not drawn)
- Ki [21]: 1.8 nM
- AUC [22]: 1115 pM/kg
- Cmax [23]: 1500 nM
- Cmax [24]: 1730 nM
- bioavailability [25]: 54%
- Tmax [26]: 2.25 h
- Tmax [27]: 2 min
- half-life [28]: 1.5 h
- Ki (D(2) dopamine receptor): 439 nM
- Activity (Rattus norvegicus [8]): 317 Counts 30min-1
- ED50 (Rattus norvegicus [10]): 0.22 µmol/kg
- ED50 (Rattus norvegicus [29]): 5.2 µmol/kg
- ED50 (Rattus norvegicus [13]): 0.45 µmol/kg
- ED50 (Rattus norvegicus [14]): 0.17 µmol/kg
- ED50 (Rattus norvegicus [30]): 1.05 µmol/kg
- pED50 (Rattus norvegicus [16]): 6.35
- pED50 (Rattus norvegicus [17]): 6.77
- pED50 (Rattus norvegicus [31]): 5.29
- pED50 (Rattus norvegicus [18]): 5.49
- pED50 (Rattus norvegicus [19]): 5.98
- pED50 (Rattus norvegicus [20]): 6.65
- ED50 (Rattus norvegicus [32]): 3.2 µmol/kg
